Laboratory results reported in ChEMBL document CHEMBL4715736, “Identification of anticancer agents based on the thieno[2,3-b]pyridine and 1H-pyrazole molecular scaffolds” (2016).

What was measured:
Format in all cases: functional
[1] = test system: SK-MEL-2; experiment: Growth inhibition of human SK-MEL-2 cells assessed as cell growth at 0.01 uM incubated for 48 hrs by sulforhodamine B assay relative to control; conditions: read-out: Activity
[2] = test system: SK-MEL-2; experiment: Growth inhibition of human SK-MEL-2 cells assessed as cell growth at 1 uM incubated for 48 hrs by sulforhodamine B assay relative to control; conditions: read-out: Activity
[3] = test system: TK-10; experiment: Growth inhibition of human TK-10 cells assessed as cell growth at 1 uM incubated for 48 hrs by sulforhodamine B assay relative to control; conditions: read-out: Activity
[4] = test system: CCRF-CEM; experiment: Growth inhibition of human CCRF-CEM cells assessed as cell growth at 10 uM incubated for 48 hrs by sulforhodamine B assay relative to control; conditions: read-out: Activity
Method in brief: (§1)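 NCI Developmental Therapeutics Program NCI60 panel. Compounds that were active in the 10 µM one-dose screen went on to dose–response testing. Growth at each concentration is expressed relative to untreated control (100%). GI50 (concentration giving 50% of maximal inhibition of proliferation) and TGI (concentration giving total growth inhibition) were derived from the curves.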

[5] = test system: HL-60(TB); experiment: Growth inhibition of human HL-60(TB) cells assessed as cell growth at 10 uM incubated for 48 hrs by sulforhodamine B assay relative to control; conditions: read-out: Activity
Method in brief: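 Screened by the NCI Developmental Therapeutics Program on its panel of 60 human tumour cell lines. Compounds were first tested at a single 10 µM dose, and compounds active there went to dose-response curves. Growth is expressed relative to untreated control (100%). GI50 (50% of maximal proliferation inhibition) and TGI (total growth inhibition) were derived from the dose-response data.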

[6] = test system: MOLT-4; experiment: Growth inhibition of human MOLT-4 cells assessed as cell growth at 10 uM incubated for 48 hrs by sulforhodamine B assay relative to control; conditions: read-out: Activity
Method in brief: (§2)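 Submitted to the NCI Developmental Therapeutics Program for the NCI60 human tumour cell line panel. First screen at a single 10 µM concentration. Read-out is growth relative to untreated control cells set at 100%.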

[7] = test system: HOP-62; experiment: Growth inhibition of human HOP-62 cells assessed as cell growth at 10 uM incubated for 48 hrs by sulforhodamine B assay relative to control; conditions: read-out: Activity; method in brief: as §2
[8] = test system: HOP-92; experiment: Growth inhibition of human HOP-92 cells assessed as cell growth at 10 uM incubated for 48 hrs by sulforhodamine B assay relative to control; conditions: read-out: Activity; method in brief: as §2
[9] = test system: NCI-H460; experiment: Growth inhibition of human NCI-H460 cells assessed as cell growth at 10 uM incubated for 48 hrs by sulforhodamine B assay relative to control; conditions: read-out: Activity; method in brief: as §2
[10] = test system: NCI-H522; experiment: Growth inhibition of human NCI-H522 cells assessed as cell growth at 10 uM incubated for 48 hrs by sulforhodamine B assay relative to control; conditions: read-out: Activity; method in brief: as §2
[11] = test system: HCT-15; experiment: Growth inhibition of human HCT-15 cells assessed as cell growth at 10 uM incubated for 48 hrs by sulforhodamine B assay relative to control; conditions: read-out: Activity; method in brief: as §2
[12] = test system: HT-29; experiment: Growth inhibition of human HT-29 cells assessed as cell growth at 10 uM incubated for 48 hrs by sulforhodamine B assay relative to control; conditions: read-out: Activity; method in brief: as §2
[13] = test system: SF-539; experiment: Growth inhibition of human SF-539 cells assessed as cell growth at 10 uM incubated for 48 hrs by sulforhodamine B assay relative to control; conditions: read-out: Activity
Method in brief: (§3)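 Run by the NCI Developmental Therapeutics Program as part of its 60-line human tumour panel. Each compound tested at a single 10 µM dose. Growth expressed as % relative to untreated control cells (100%).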

[14] = test system: SNB-75; experiment: Growth inhibition of human SNB-75 cells assessed as cell growth at 10 uM incubated for 48 hrs by sulforhodamine B assay relative to control; conditions: read-out: Activity; method in brief: as §3
[15] = test system: SK-MEL-2; experiment: Growth inhibition of human SK-MEL-2 cells assessed as cell growth at 10 uM incubated for 48 hrs by sulforhodamine B assay relative to control; conditions: read-out: Activity; method in brief: as §3
[16] = test system: UACC-257; experiment: Growth inhibition of human UACC-257 cells assessed as cell growth at 10 uM incubated for 48 hrs by sulforhodamine B assay relative to control; conditions: read-out: Activity; method in brief: as §3
[17] = test system: NCI/ADR-RES; experiment: Growth inhibition of human NCI/ADR-RES cells assessed as cell growth at 10 uM incubated for 48 hrs by sulforhodamine B assay relative to control; conditions: read-out: Activity; method in brief: as §2
[18] = test system: SK-OV-3; experiment: Growth inhibition of human SK-OV-3 cells assessed as cell growth at 10 uM incubated for 48 hrs by sulforhodamine B assay relative to control; conditions: read-out: Activity; method in brief: as §3
[19] = test system: 786-0; experiment: Growth inhibition of human 786-0 cells assessed as cell growth at 10 uM incubated for 48 hrs by sulforhodamine B assay relative to control; conditions: read-out: Activity; method in brief: as §1
[20] = test system: CAKI-1; experiment: Growth inhibition of human CAKI-1 cells assessed as cell growth at 10 uM incubated for 48 hrs by sulforhodamine B assay relative to control; conditions: read-out: Activity; method in brief: as §1
[21] = test system: TK-10; experiment: Growth inhibition of human TK-10 cells assessed as cell growth at 10 uM incubated for 48 hrs by sulforhodamine B assay relative to control; conditions: read-out: Activity; method in brief: as §3
[22] = test system: DU-145; experiment: Growth inhibition of human DU-145 cells assessed as cell growth at 10 uM incubated for 48 hrs by sulforhodamine B assay relative to control; conditions: read-out: Activity; method in brief: as §1
[23] = test system: MCF7; experiment: Growth inhibition of human MCF7 cells assessed as cell growth at 10 uM incubated for 48 hrs by sulforhodamine B assay relative to control; conditions: read-out: Activity; method in brief: as §2
[24] = test system: MDA-MB-231; experiment: Growth inhibition of human MDA-MB-231 cells assessed as cell growth at 10 uM incubated for 48 hrs by sulforhodamine B assay relative to control; conditions: read-out: Activity; method in brief: as §2
[25] = test system: Hs-578T; experiment: Growth inhibition of human Hs-578T cells assessed as cell growth at 10 uM incubated for 48 hrs by sulforhodamine B assay relative to control; conditions: read-out: Activity; method in brief: as §2
[26] = test system: BT-549; experiment: Growth inhibition of human BT-549 cells assessed as cell growth at 10 uM incubated for 48 hrs by sulforhodamine B assay relative to control; conditions: read-out: Activity
Method in brief: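 NCI Developmental Therapeutics Program NCI60 human tumour cell line panel, one-dose primary screen with every compound at 10 µM. Growth is expressed as % of untreated control cells (100%).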

[27] = test system: T47D; experiment: Growth inhibition of human T47D cells assessed as cell growth at 10 uM incubated for 48 hrs by sulforhodamine B assay relative to control; conditions: read-out: Activity; method in brief: as §3
[28] = test system: SW-620; experiment: Growth inhibition of human SW-620 cells incubated for 48 hrs by sulforhodamine B assay
Method in brief: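 NCI DTP 60-line human tumour panel. Dose-response curves were run only for ligands active in the initial 10 µM screen. GI50 (concentration giving 50% of maximal inhibition of proliferation) and TGI (concentration giving total growth inhibition) were derived from these curves.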

[29] = test system: IGROV-1; experiment: Growth inhibition of human IGROV-1 cells incubated for 48 hrs by sulforhodamine B assay
Method in brief: (§4)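 NCI60 panel at the NCI Developmental Therapeutics Program. Only compounds active in the 10 µM screen went to dose-response testing. GI50, the concentration giving 50% of maximal inhibition of proliferation, and TGI, the concentration giving total growth inhibition, were derived from the dose-response curves.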

[30] = test system: MDA-MB-468; experiment: Growth inhibition of human MDA-MB-468 cells incubated for 48 hrs by sulforhodamine B assay; conditions: for CC50: read-out: LC50 (the source's name); method in brief: as §4

Compound | growth at 0.01 µM [1] | growth at 1 µM [2] | growth at 1 µM [3] | growth at 10 µM [4] | growth at 10 µM [5] | growth at 10 µM [6] | growth at 10 µM [7] | growth at 10 µM [8] | growth at 10 µM [9] | growth at 10 µM [10] | growth at 10 µM [11] | growth at 10 µM [12] | growth at 10 µM [13] | growth at 10 µM [14] | growth at 10 µM [15] | growth at 10 µM [16] | growth at 10 µM [17] | growth at 10 µM [18] | growth at 10 µM [19] | growth at 10 µM [20] | further results
CCc1ccccc1NC(=O)c1sc2nc3c(cc2c1N)C(=O)CCC3 | 108% | 31% | 55% | 4% | -10.3% | 24.4% | 35.5% | 54% | 6.42% | -11.6% | 29% | 6% | -17% | -15.4% | 19.9% | 60% | 5% | 30% | 35.1% | 29.9% | growth at 10 µM [21]: 54.7%; growth at 10 µM [22]: 2.55%; growth at 10 µM [23]: 8.32%; growth at 10 µM [24]: 36%; growth at 10 µM [25]: 22.6%; growth at 10 µM [26]: 48%; growth at 10 µM [27]: 22%; GI50 [28]: 0.322 µM; LC50 (concentration killing 50% of cells) [28]: > 100 µM; TGI [28]: > 100 µM; GI50 [29]: 13.7 µM; LC50 [29]: > 100 µM; TGI [29]: > 100 µM; GI50 [30]: 0.209 µM; TGI [30]: 44.7 µM; CC50 [30]: > 100 µM
Cc1ccc(NC(=O)c2sc3nc4c(cc3c2N)C(=O)CCC4)cc1C | 105% | 22% | 52% | -6% | -21% | 27.6% | 23.6% | 50% | 4% | -9.22% | 27% | 1% | -18% | -10.3% | 31% | 54.2% | 9% | 4.9% | 29% | 35.7% | growth at 10 µM [21]: 56%; growth at 10 µM [22]: 8.18%; growth at 10 µM [23]: 10.7%; growth at 10 µM [24]: 22%; growth at 10 µM [25]: 18%; growth at 10 µM [26]: 63%; growth at 10 µM [27]: 24.1%; GI50 [28]: 0.4 µM; LC50 (concentration killing 50% of cells) [28]: > 100 µM; TGI [28]: > 100 µM; GI50 [29]: 1.09 µM; LC50 [29]: > 100 µM; TGI [29]: > 100 µM; GI50 [30]: 0.229 µM; CC50 [30]: > 100 µM
CN1CCc2nc3sc(C(N)=O)c(N)c3c(-c3cccs3)c2C1 | 107% | 108% | 103% | 10% | -18% | 9% | 1% | -4% | 6% | 9% | 10% | 7% | -18% | -10% | -28% | 10% | 19% | 15% | 19% | 11% | growth at 10 µM [21]: 1%; growth at 10 µM [22]: 10%; growth at 10 µM [23]: 12%; growth at 10 µM [24]: 28%; growth at 10 µM [25]: 6%; growth at 10 µM [26]: 10%; growth at 10 µM [27]: 8%; GI50 [28]: 4.02 µM; LC50 (concentration killing 50% of cells) [28]: > 100 µM; TGI [28]: > 100 µM; GI50 [29]: 5.16 µM; LC50 [29]: > 100 µM; TGI [29]: > 100 µM; GI50 [30]: 1.75 µM; TGI [30]: 4.86 µM; CC50 [30]: 41.7 µM
